T1: GST-pRbABC (residues 376–928) (UniProt P06400 376-928)
T1 sequence (looked up): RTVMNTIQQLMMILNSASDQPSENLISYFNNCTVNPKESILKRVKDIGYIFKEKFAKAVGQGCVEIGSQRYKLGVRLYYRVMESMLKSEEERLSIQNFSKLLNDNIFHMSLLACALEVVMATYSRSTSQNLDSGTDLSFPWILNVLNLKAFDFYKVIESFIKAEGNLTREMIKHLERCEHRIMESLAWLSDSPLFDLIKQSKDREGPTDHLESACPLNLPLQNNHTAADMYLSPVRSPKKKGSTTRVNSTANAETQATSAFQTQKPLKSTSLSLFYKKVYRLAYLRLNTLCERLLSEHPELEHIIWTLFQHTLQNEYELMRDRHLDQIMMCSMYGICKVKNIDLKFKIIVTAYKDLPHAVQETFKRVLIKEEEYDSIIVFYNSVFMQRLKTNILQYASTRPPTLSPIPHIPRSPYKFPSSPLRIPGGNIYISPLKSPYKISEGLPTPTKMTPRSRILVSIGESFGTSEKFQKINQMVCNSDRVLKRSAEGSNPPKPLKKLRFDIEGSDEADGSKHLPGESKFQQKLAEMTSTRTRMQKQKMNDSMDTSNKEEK

B1: 6xHis-HPV1AE7_(CR2-3) (residues 16–93) (domain or fragment)
chain: EPSVLDLDLYCYEEVPPDDIEEELVSPQQPYAVVASCAYCEKLVRLTVLADHSAIRQLEELLLRSLNIVCPLCTLQRQ
B2: 6xHis-Ad5E1A_(CR1-3) (residues 36–189) (domain or fragment)
chain: SHFEPPTLHELYDLDVTAPEDPNEEAVSQIFPDSVMLAVQEGIDLLTFPPAPGSPEPPHLSRQPEQPEQRALGPVSMPNLVPEVIDLTCHEAGFPPSDDEDEEGEEFVLDYVEHPGHGCRSCHYHRRNTGDPDIMCSLCYMRTCGMFVYSPVSE

Key:
[1] = system: SiHa cells; test: Flow cytometry, DNA content by propidium iodide staining; type: cell-based, human; conditions: 2 µM, 48 hours
In short: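 Cells seeded at 1×105 per 60 mm dish; next day test compound or DMSO added for 48 hr. Cells trypsinized, PBS-washed, fixed in 80% ethanol, pelleted 500g 5 min, stained with PI (100 µL 2mg/ml PI plus 10 µg RNase A in 10 mL PBS). DNA content analysed by flow cytometry; apoptotic fraction taken from area under the corresponding histogram region.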

[2] = target: E7 LxCxE peptide LxCxE peptide (Human papillomavirus type 16) (UniProt P03129); conditions: cited from earlier work
E7 LxCxE peptide LxCxE peptide (Human papillomavirus type 16), sequence (P03129 whole entry, looked up, the tested form may be a part): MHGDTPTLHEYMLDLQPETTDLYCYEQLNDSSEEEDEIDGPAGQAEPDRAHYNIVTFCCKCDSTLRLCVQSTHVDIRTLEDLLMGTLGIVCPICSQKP

[3] = target: T1, GST-pRbABC (residues 376–928); test: ELISA

Molecule | binding result [3] | also measured
CN[C@@H]1C[C@H]2O[C@@](C)([C@@H]1OC)n1c3ccccc3c3c4c(c5c6ccccc6n2c5c31)C(=O)NC4 [staurosporine, Staurosporine] |  | apoptotic cells [1]: 34.3%
pRb (from UniProt P06400) |  | Kd [2]: 110 nM
B1 | binds | 
B2 | binds | 
